Data: ChEMBL document CHEMBL4138311, “Antitumorigenic Properties of Omega-3 Endocannabinoid Epoxides” (J Med Chem, 2018)
Activity calls are given as the source filed them. The rule behind the calls is not given here.

Experiments:
MG-63 [1] = assay: Cell cycle arrest in human MG63 cells assessed as accumulation at G1 phase after 24 hrs by propidium iodide-staining based flow cytometry (reference value: 62.9 +/- 1.8%); assay type: functional
HUVEC [2] = assay: Anti-angiogenic activity in HUVEC assessed as inhibition of tube formation at 0.5 to 1 uM after 5 hrs by fluorescent microscopy based matrigel assay; assay type: functional, cell-based; details: Homo sapiens
In short: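 HUVEC at passage 2 were grown to 80% confluency, and 15,000 cells were plated on Matrigel pre-set 1 h at 37 °C. Cells got vehicle, 0.5 or 1 μM compound, with no-matrix and vinblastine controls, in duplicate wells for 5 h at 37 °C. After washing, cells were stained 30 min at 37 °C. Fluorescence images were scored for tube formation with an angiogenesis analyzer.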

143B [3] = assay: Induction of apoptosis in human 143B cells at 12.5 by Annexin V-FITC/propidium iodide double staining based flow cytometry relative to control; assay type: functional
143B [4] = assay: Cell cycle arrest in human 143B cells assessed as accumulation at S phase after 24 hrs by propidium iodide-staining based flow cytometry (reference value: 26.6 +/- 0.4%); assay type: functional
MG-63 [5] = assay: Cell cycle arrest in human MG63 cells assessed as accumulation at S phase after 24 hrs by propidium iodide-staining based flow cytometry (reference value: 20.2 +/- 1.8%); assay type: functional
HOS [6] = assay: Induction of apoptosis in human HOS cells at 12.5 by Annexin V-FITC/propidium iodide double staining based flow cytometry relative to control; assay type: functional
143B [7] = assay: Cell cycle arrest in human 143B cells assessed as accumulation at G1 phase after 24 hrs by propidium iodide-staining based flow cytometry (reference value: 56.2 +/- 2.7%); assay type: functional
HUVEC [8] = assay: Cytotoxicity against HUVEC assessed as reduction in cell viability at 1 uM after 24 hrs by cell-titer blue assay; assay type: cell-based; details: human
MG-63 [9] = assay: Cell cycle arrest in human MG63 cells assessed as accumulation at G2 phase after 24 hrs by propidium iodide-staining based flow cytometry (reference value: 16.9 +/- 0.01%); assay type: functional
MG-63 [10] = assay: Induction of apoptosis in human MG63 cells at 12.5 by Annexin V-FITC/propidium iodide double staining based flow cytometry relative to control; assay type: functional
[11] = biological target: T1, Fatty-acid amide hydrolase 1 (Sus scrofa, UniProt Q9TUI8); assay: Drug metabolism in pig forebrain membranes assessed as FAAH-mediated 10,11-EDP formation by measuring hydrolysis rate per mg protein at 20 uM after 40 mins by LC-MS/MS analysis; assay type: ADME, cell membranes, Membrane
T1 sequence (Q9TUI8 whole entry): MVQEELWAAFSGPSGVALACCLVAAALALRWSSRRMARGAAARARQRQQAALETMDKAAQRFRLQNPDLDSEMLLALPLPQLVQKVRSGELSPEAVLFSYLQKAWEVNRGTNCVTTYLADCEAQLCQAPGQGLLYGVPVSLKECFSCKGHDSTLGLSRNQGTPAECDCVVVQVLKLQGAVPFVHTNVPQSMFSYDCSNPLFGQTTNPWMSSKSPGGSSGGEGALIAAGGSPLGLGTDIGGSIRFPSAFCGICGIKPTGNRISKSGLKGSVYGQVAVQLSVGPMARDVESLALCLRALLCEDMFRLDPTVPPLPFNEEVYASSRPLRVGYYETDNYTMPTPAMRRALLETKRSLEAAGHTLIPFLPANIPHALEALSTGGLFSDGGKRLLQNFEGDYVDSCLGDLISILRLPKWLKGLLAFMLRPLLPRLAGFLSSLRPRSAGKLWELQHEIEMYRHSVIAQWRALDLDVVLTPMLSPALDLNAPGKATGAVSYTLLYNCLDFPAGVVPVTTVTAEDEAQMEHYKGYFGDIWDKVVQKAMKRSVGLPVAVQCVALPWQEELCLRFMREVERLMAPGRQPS
In short: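 Each 0.5 mL reaction held 5 µg membrane protein in the same buffer with 20 µM amide. Reactions were stopped at 40 min with methanol containing 1 mM PMSF and centrifuged. The supernatant was run on C18 LC-MS/MS, negative ESI, MRM for 10,11-EDP (m/z 343.0).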

HOS [12] = assay: Cell cycle arrest in human HOS cells assessed as accumulation at S phase after 24 hrs by propidium iodide-staining based flow cytometry (reference value: 37.1 +/- 1.6%); assay type: functional
143B [13] = assay: Cell cycle arrest in human 143B cells assessed as accumulation at G2 phase after 24 hrs by propidium iodide-staining based flow cytometry (reference value: 17.2 +/- 2.3%); assay type: functional
HOS [14] = assay: Cell cycle arrest in human HOS cells assessed as accumulation at G1 phase after 24 hrs by propidium iodide-staining based flow cytometry (reference value: 47.8 +/- 0.7%); assay type: functional
HOS [15] = assay: Cell cycle arrest in human HOS cells assessed as accumulation at G2 phase after 24 hrs by propidium iodide-staining based flow cytometry (reference value: 15.1 +/- 0.97%); assay type: functional
143B [16] = assay: Cytotoxicity against human 143B cells assessed as reduction in cell viability at 12.5 uM after 24 hrs by cell-titer blue assay; assay type: functional, cell-based
143B [17] = assay: Cytotoxicity against human 143B cells assessed as reduction in cell viability at 25 uM after 24 hrs by cell-titer blue assay; assay type: functional, cell-based
143B [18] = assay: Induction of apoptosis in human 143B cells at 12.5 in presence of rimonabant by Annexin V-FITC/propidium iodide double staining based flow cytometry relative to control; assay type: functional
MG-63 [19] = assay: Antimigratory activity in human MG63 cells at 5 uM measured after 10 hrs by wound-healing assay; assay type: functional, cell-based
In short: (§1)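 A confluent monolayer of HOS, 143B or MG63 cells (DMEM, 10% FBS) was scratched with a pipette tip, then given fresh medium with 5 μM compound or vehicle at 37 °C, 5% CO₂. Images were taken every 2 h and wound area normalized to 100% at 0 h. Results are the ratio of wound remaining, treated to control, at 6 and 10 h.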

143B [20] = assay: Induction of apoptosis in human 143B cells at 12.5 in presence of AM 630 by Annexin V-FITC/propidium iodide double staining based flow cytometry relative to control; assay type: functional
143B [21] = assay: Antimigratory activity in human 143B cells at 5 uM measured after 10 hrs by wound-healing assay; assay type: functional, cell-based; in short: as §1
HOS [22] = assay: Antimigratory activity in human HOS cells at 5 uM after 6 to 10 hrs by wound-healing assay; assay type: functional, cell-based; in short: as §1
Cannabinoid receptor 1 = Cannabinoid receptor 1 (Homo sapiens, UniProt P21554); assay: Agonist activity at N-terminal FLAG-tagged human CB1 receptor transfected in human HTLA cells assessed as induction of beta-arrestin-recruitment after 8 to 14 hrs by bright-glo luminescence based assay; assay type: functional, cell-based
In short: (§2)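 HTLA cells (DMEM, 10% FBS, puromycin 2 μg/mL, hygromycin B 100 μg/mL) were seeded at 20,000 per well on poly-L-lysine and transfected after 18–24 h with CNR1 or CNR2 Tango plasmid, 0.1 μg/well. After 36–48 h they were starved 4 h in 1% dialyzed FBS, or 30 min with 1 μM AUDA for epoxides. Log-dose compound was added for 8–14 h, then Bright-Glo luminescence read. RLU was normalized to % receptor response and fitted to a dose-response curve.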

Cannabinoid receptor 2 = Cannabinoid receptor 2 (Homo sapiens, UniProt P34972); assay: Agonist activity at N-terminal FLAG-tagged human CB2 receptor transfected in human HTLA cells assessed as induction of beta-arrestin-recruitment after 8 to 14 hrs by bright-glo luminescence based assay; assay type: functional, cell-based; in short: as §2
143B [23] = assay: Antimigratory activity in human 143B cells at 5 uM measured after 10 hrs in presence of CB1 receptor antagonist rimonabant by wound-healing assay; assay type: functional, cell-based
MG-63 [24] = assay: Antimigratory activity in human MG63 cells at 5 uM measured after 6 hrs by wound-healing assay; assay type: functional, cell-based; in short: as §1

Sequence of Cannabinoid receptor 1 (P21554 whole entry): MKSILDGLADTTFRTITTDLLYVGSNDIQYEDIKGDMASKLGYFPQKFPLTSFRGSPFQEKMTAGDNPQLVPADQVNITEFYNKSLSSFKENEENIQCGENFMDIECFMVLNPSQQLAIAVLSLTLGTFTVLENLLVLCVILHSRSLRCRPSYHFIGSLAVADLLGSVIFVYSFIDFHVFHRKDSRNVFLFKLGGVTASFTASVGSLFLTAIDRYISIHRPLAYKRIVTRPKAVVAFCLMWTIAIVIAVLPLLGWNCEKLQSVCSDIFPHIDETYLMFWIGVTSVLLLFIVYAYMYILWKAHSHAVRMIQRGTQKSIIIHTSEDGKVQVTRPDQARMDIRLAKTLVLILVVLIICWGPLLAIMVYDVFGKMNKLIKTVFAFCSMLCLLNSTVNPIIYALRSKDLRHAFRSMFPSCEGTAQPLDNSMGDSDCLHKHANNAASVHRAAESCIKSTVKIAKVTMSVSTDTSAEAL
Sequence of Cannabinoid receptor 2 (P34972 whole entry): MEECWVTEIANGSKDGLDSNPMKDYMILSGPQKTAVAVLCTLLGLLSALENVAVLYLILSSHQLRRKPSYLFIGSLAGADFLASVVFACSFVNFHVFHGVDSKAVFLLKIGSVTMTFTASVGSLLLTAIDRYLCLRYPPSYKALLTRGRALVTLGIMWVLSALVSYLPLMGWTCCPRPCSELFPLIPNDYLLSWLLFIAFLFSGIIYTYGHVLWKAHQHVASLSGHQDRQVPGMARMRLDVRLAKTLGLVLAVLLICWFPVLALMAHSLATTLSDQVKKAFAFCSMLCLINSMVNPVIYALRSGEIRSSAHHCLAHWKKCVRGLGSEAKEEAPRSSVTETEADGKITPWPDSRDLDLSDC

Row | SMILES | Activity (MG-63 [1]) [%] | Activity (HUVEC [2]) | Activity (143B [3]) [%] | Activity (143B [4]) [%] | Activity (MG-63 [5]) [%] | Activity (HOS [6]) [%] | Activity (143B [7]) [%] | Activity (HUVEC [8]) | Activity (MG-63 [9]) [%] | Activity (MG-63 [10]) [%] | Drug metabolism [11] [pmol/min] | Activity (HOS [12]) [%] | Activity (143B [13]) [%] | Activity (HOS [14]) [%] | Activity (HOS [15]) [%] | Activity (143B [16]) | Activity (143B [17]) | Activity (143B [18]) [%] | Activity (143B [20]) [%] | Activity (143B [21]) | also measured
1 | CC/C=C\C/C=C\C/C=C\CC1OC1C/C=C\C/C=C\CCC(=O)NC(C)CO (configuration not stated) | 76.7 | Active | 18.8 | 41.8 | 10.8 | 20.2 | 50.1 | Non-Toxic | 12.5 | 17.5 | 0.99 | 24.3 | 8.1 | 55.8 | 20 | – | – | – | – | – | –
2 | CC/C=C\C/C=C\C/C=C\CC1OC1C/C=C\C/C=C\CCC(=O)NCCCO (configuration not stated) | 63.5 | Active | 25.7 | 24 | 19 | 17.1 | 52.2 | Non-Toxic | 17.5 | 15.2 | – | 20.7 | 23.7 | 62.2 | 17.1 | – | – | – | – | – | –
3 | CCC1OC1C/C=C\C/C=C\C/C=C\C/C=C\C/C=C\CCC(=O)NCCO (configuration not stated) | – | – | – | – | – | – | – | – | – | – | – | – | – | – | – | inactive | Active | – | – | – | –
4 | CC/C=C\CC1OC1C/C=C\C/C=C\C/C=C\C/C=C\CCC(=O)NCCO (configuration not stated) | – | – | – | – | – | – | – | – | – | – | – | – | – | – | – | inactive | Active | – | – | – | –
5 | CC/C=C\C/C=C\C/C=C\CC1OC1C/C=C\C/C=C\CCC(=O)NC1CC1 (configuration not stated) | 59.6 | Active | 21.3 | 22.9 | 23.1 | 27.2 | 54.2 | Non-Toxic | 16.9 | 17.1 | 5.17 | 30.5 | 22.9 | 54.4 | 15.1 | – | – | – | – | – | –
6 | CC/C=C\C/C=C\C/C=C\C/C=C\CC1OC1C/C=C\CCC(=O)NCCO (configuration not stated) | – | – | 8.75 | – | – | 17.1 | – | – | – | 16.4 | – | – | – | – | – | Active | Active | 14.6 | 10.1 | inactive | Activity (MG-63 [19]): Active; Activity (HOS [22]): inactive
7 | CC/C=C\C/C=C\C/C=C\CC1OC1C/C=C\C/C=C\CCC(=O)NCCO (configuration not stated) | 67.7 | Active | 17.92 | 28.9 | 17.9 | 31.1 | 50.7 | Non-Toxic | 14.4 | 26.6 | 30 | 20.3 | 21.1 | 67.2 | 12.4 | Active | Active | 7.44 | 10.9 | Active | EC50 (Cannabinoid receptor 1): 0.43 nM; EC50 (Cannabinoid receptor 2): 22.5 nM; Activity (143B [23]): inactive
8 | CC/C=C\C/C=C\CC1OC1C/C=C\C/C=C\C/C=C\CCC(=O)NCCO (configuration not stated) | – | – | 9.95 | – | – | 19.6 | – | – | – | 16.9 | – | – | – | – | – | Active | Active | 13.03 | 9.2 | inactive | Activity (MG-63 [19]): Active; Activity (MG-63 [24]): inactive; Activity (HOS [22]): inactive
